ChEMBL document CHEMBL1275429, “Pharmacodynamic characterization of ceftobiprole in experimental pneumonia caused by phenotypically diverse Staphylococcus aureus strains” (Antimicrob Agents Chemother, 2008)
≈ marks a conversion by molar mass, not a printed value.

What was measured:
[1] = fT>MIC required for stasis inhibition of community acquired methicillin-resistant Staphylococcus aureus 146 infection in neutropenic BALB/cAnNCr mouse; assay type: functional
Outline: (§1)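 Same neutropenic murine pneumonia model, with 24-h lung log10 CFU change (5 mice per group; 1–25 mg/kg s.c., 1–5 times daily). […] ED50, ED80 and stasis exposures were taken from a sigmoid Emax fit for each isolate.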

[2] = fT>MIC required for stasis inhibition of methicillin-susceptible Staphylococcus aureus 25923 infection in neutropenic BALB/cAnNCr mouse; assay type: functional
[3] = fT>MIC required for 50% inhibition of community acquired Staphylococcus aureus 147 infection in neutropenic BALB/cAnNCr mouse; assay type: functional
[4] = fT>MIC required for 50% inhibition of hospital acquired Staphylococcus aureus 152 infection in neutropenic BALB/cAnNCr mouse; assay type: functional
[5] = fT>MIC required for 50% inhibition of hospital acquired methicillin-resistant Staphylococcus aureus 56 infection in neutropenic BALB/cAnNCr mouse; assay type: functional; outline: as §1
[6] = fT>MIC required for 80% inhibition of methicillin-susceptible Staphylococcus aureus 25923 infection in neutropenic BALB/cAnNCr mouse; assay type: functional
Staphylococcus aureus [7] = experiment: Antimicrobial activity against Staphylococcus aureus infected in BALB/cAnNCr mouse assessed as decrease in bacterial density in lungs relative to control at 1 to 25 mg/kg, sc administered as 1 to 5 times/day after 24 hrs […]; assay type: functional; conditions: dose mg/kg 1-5; route subcutaneous
Outline: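 Neutropenic mice given oral S. aureus inoculum (10^7 CFU/ml in 3% mucin). s.c. dosing of 1–25 mg/kg, once to five times daily, began 6 h post-infection and ran 24 h, five mice per group, with sham-treated controls. Lung homogenates were plated on blood and Columbia agar at 35°C up to 48 h. Log10 CFU/ml at 24 h was compared with untreated controls.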

[8] = Elimination clearance in neutropenic BALB/cAnNCr mouse infected with Staphylococcus aureus at 25 mg/kg, sc administered as single dose after 6 hrs of infection; assay type: ADME, organism-based; parameters: dose 25 mg/kg, route subcutaneous; conditions: in vivo
Outline: (§2)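 Neutropenic female mice (cyclophosphamide i.p. 250 mg/kg day −4, 100 mg/kg day −1) with HA-MRSA 56 pneumonia (oral inoculum, 10^7 CFU/ml in 3% mucin). Single s.c. dose in sterile water. Plasma by intracardiac puncture at 0.25–4 h, six mice per time point, stabilized with citric acid. Assayed by validated HPLC (LOQ 0.01 µg/ml). Parameters from one-compartment analysis.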

[9] = Elimination half life in neutropenic BALB/cAnNCr mouse infected with Staphylococcus aureus at 10 mg/kg, sc administered as single dose after 6 hrs of infection; assay type: ADME, organism-based; parameters: dose 10 mg/kg, route subcutaneous; conditions: in vivo; outline: as §2
[10] = Elimination half life in neutropenic BALB/cAnNCr mouse infected with Staphylococcus aureus at 1 mg/kg, sc administered as single dose after 6 hrs of infection; assay type: ADME, organism-based; parameters: dose 1 mg/kg, route subcutaneous; conditions: in vivo; outline: as §2
Mus musculus [11] = experiment: Volume of distribution in neutropenic BALB/cAnNCr mouse infected with Staphylococcus aureus at 25 mg/kg, sc administered as single dose after 6 hrs of infection; assay type: ADME, organism-based; parameters: dose 25 mg/kg, route subcutaneous; conditions: in vivo; outline: as §2
Mus musculus [12] = experiment: Volume of distribution in neutropenic BALB/cAnNCr mouse infected with Staphylococcus aureus at 10 mg/kg, sc administered as single dose after 6 hrs of infection; assay type: ADME, organism-based; parameters: dose 10 mg/kg, route subcutaneous; conditions: in vivo; outline: as §2
Mus musculus [13] = experiment: Volume of distribution in neutropenic BALB/cAnNCr mouse infected with Staphylococcus aureus at 2.5 mg/kg, sc administered as single dose after 6 hrs of infection; assay type: ADME, organism-based; parameters: dose 2.5 mg/kg, route subcutaneous; conditions: in vivo
Outline: (§3)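 Female BALB/cAnNCr mice (7-9 weeks, 15-22 g) made neutropenic with cyclophosphamide, 250 mg/kg i.p. on day -4 and 100 mg/kg i.p. on day -1. Infected by oral aspiration of HA-MRSA 56 (10^7 CFU/ml in 3% mucin/saline). Single s.c. dose in sterile water given 6 h post-challenge. Plasma (EDTA, citric acid-stabilized) taken at 0.25-4 h, six mice per time point. Assayed by validated HPLC (LOQ 0.01 µg/ml); one-compartment analysis.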

[14] = AUC (0 to infinity) in neutropenic BALB/cAnNCr mouse infected with Staphylococcus aureus at 10 mg/kg, sc administered as single dose after 6 hrs of infection; assay type: ADME, organism-based; parameters: time infinity, dose 10 mg/kg, route subcutaneous; conditions: plasma; outline: as §2
[15] = AUC (0 to infinity) in neutropenic BALB/cAnNCr mouse infected with Staphylococcus aureus at 1 mg/kg, sc administered as single dose after 6 hrs of infection; assay type: ADME, organism-based; parameters: time infinity, dose 1 mg/kg, route subcutaneous; conditions: plasma; outline: as §2
[16] = Tmax in neutropenic BALB/cAnNCr mouse infected with Staphylococcus aureus at 25 mg/kg, sc administered as single dose after 6 hrs of infection; assay type: ADME, organism-based; parameters: dose 25 mg/kg, route subcutaneous; conditions: in vivo; outline: as §2
[17] = Cmax in neutropenic BALB/cAnNCr mouse infected with Staphylococcus aureus at 10 mg/kg, sc administered as single dose after 6 hrs of infection; assay type: ADME, organism-based; parameters: dose 10 mg/kg, route subcutaneous; conditions: in vivo; outline: as §2
[18] = Cmax in neutropenic BALB/cAnNCr mouse infected with Staphylococcus aureus at 2.5 mg/kg, sc administered as single dose after 6 hrs of infection; assay type: ADME, organism-based; parameters: dose 2.5 mg/kg, route subcutaneous; conditions: in vivo; outline: as §3
[19] = Cmax in neutropenic BALB/cAnNCr mouse infected with Staphylococcus aureus at 1 mg/kg, sc administered as single dose after 6 hrs of infection; assay type: ADME, organism-based; parameters: dose 1 mg/kg, route subcutaneous; conditions: in vivo; outline: as §2
Staphylococcus aureus [20] = experiment: Antimicrobial activity against hospital acquired methicillin-resistant Staphylococcus aureus 56 by broth microdilution method; assay type: functional
Outline: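 Broth microdilution run in triplicate following CLSI guidelines. Isolates were stored at –80°C in double-strength skim milk and subcultured twice on Trypticase soy agar with 5% sheep blood before testing.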

Staphylococcus aureus [21] = experiment: Antimicrobial activity against hospital acquired methicillin-resistant Staphylococcus aureus 152 infected in BALB/cAnNCr mouse assessed as decrease in bacterial density in lungs at 1 to 25 mg/kg, sc administered as 1 to 5 times/day after 24 hrs […] relative to control; assay type: functional; conditions: route subcutaneous
Outline: (§4)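 Female BALB/cAnNCr mice (7–9 weeks) were made neutropenic with cyclophosphamide i.p. at 250 mg/kg on day −4 and 100 mg/kg on day −1. Under isoflurane, mice received an oral inoculum in 3% mucin/saline, with nostrils blocked until aspiration. Drug (1–25 mg/kg s.c., once to five times daily, water vehicle) or sham started 6 h post-inoculation. Lungs were harvested at 24 h, homogenized and plated on blood and Columbia agar at 35°C. Mean log10 CFU/ml was compared with the 0-h untreated baseline; 5 mice per group.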

Staphylococcus aureus [22] = experiment: Antimicrobial activity against community acquired methicillin-resistant Staphylococcus aureus 144 infected in BALB/cAnNCr mouse assessed as decrease in bacterial density in lungs at 1 to 25 mg/kg, sc administered as 1 to 5 times/day after 24 hrs […] relative to control; assay type: functional; conditions: route subcutaneous; outline: as §4
[23] = fT>MIC required for 50% inhibition of Staphylococcus aureus infection in neutropenic BALB/cAnNCr mouse; assay type: functional
[24] = fCmax/MIC required for 80% inhibition of Staphylococcus aureus infection in neutropenic BALB/cAnNCr mouse; assay type: functional
[25] = fCmax/MIC required for 50% inhibition of Staphylococcus aureus infection in neutropenic BALB/cAnNCr mouse; assay type: functional
[26] = fAUC/MIC required for 80% inhibition of Staphylococcus aureus infection in neutropenic BALB/cAnNCr mouse; assay type: functional
[27] = fAUC/MIC required for 50% inhibition of Staphylococcus aureus infection in neutropenic BALB/cAnNCr mouse; assay type: functional

Nc1nc(/C(=N/O)C(=O)N[C@@H]2C(=O)N3C(C(=O)O)=C(/C=C4\CCN([C@@H]5CCNC5)C4=O)CS[C@H]23)ns1 [CEFTOBIPROLE]
fT>MIC [1]: 5.6%
fT>MIC [2]: 7.6%
fT>MIC [3]: 17.1%
fT>MIC [4]: 14%
fT>MIC [5]: 13.7%
fT>MIC [6]: 10.2%
log10cfu (Staphylococcus aureus [7]): 2.5
CL/F [8]: 0.71 L/h/kg
half-life [9]: 25.2 min
half-life [10]: 15 min
Vd (Mus musculus [11]): 0.41 L/kg
Vd (Mus musculus [12]): 0.38 L/kg
Vd (Mus musculus [13]): 0.63 L/kg
AUC(0-inf) [14]: 15.8 µg·h/mL
AUC(0-inf) [15]: 1.84 µg·h/mL
Tmax [16]: 28.2 min
Cmax [17]: 19.8 µg/mL
Cmax [18]: 2.91 µg/mL
Cmax [19]: 1.74 µg/mL
MIC (Staphylococcus aureus [20]): 1 mg/L (≈ 1.87 µM)
log10cfu (Staphylococcus aureus [21]): 3.8
log10cfu (Staphylococcus aureus [22]): 2.9
fT>MIC [23]: 12%
fCmax/MIC [24]: 2
fCmax/MIC [25]: 2
fAUC/MIC [26]: 3
fAUC/MIC [27]: 3
